Assay results from ChEMBL document CHEMBL4196166 (J Med Chem, 2018).
pIC50, pKi: −log10 of the molar value.

Legend:
[1] = molecular target: T1, Urokinase-type plasminogen activator (Homo sapiens, UniProt P00749); test: Inhibition of human kidney uPA using Z-Gly-Gly-Arg-AMC as substrate measured over 15 mins by fluorescence assay
[2] = molecular target: T1, Urokinase-type plasminogen activator; test: Inhibition of human kidney uPA using chromogenic H-D-Ile-L-Pro-L-Arg-p-nitoraniline as substrate by fluorescence assay
How it was run: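 Enzyme was uPA from human kidney cells at 10 nM final. […] Absorbance change at 405 nm gave initial rates. IC50 from a sigmoidal fit of % residual activity vs log concentration.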

[3] = molecular target: Tissue-type plasminogen activator (Homo sapiens, UniProt P00750); test: Inhibition of tPA (unknown origin) using chromogenic H-D-Ile-L-Pro-L-Arg-p-nitoraniline as substrate by […]
Plasminogen = Plasminogen (Homo sapiens, UniProt P00747); test: Inhibition of plasmin (unknown origin) using chromogenic H-D-Ile-L-Pro-L-Arg-p-nitoraniline as substrate by […]
Prothrombin = Prothrombin (Homo sapiens, UniProt P00734); test: Inhibition of thrombin (unknown origin) using chromogenic H-D-Ile-L-Pro-L-Arg-p-nitoraniline as substrate by […]
Plasma kallikrein = Plasma kallikrein (Homo sapiens, UniProt P03952); test: Inhibition of human plasma kallikrein using chromogenic L-pyroGlu-L-Pro-L-Arg-p-nitroaniline as substrate by fluorescence assay
Coagulation factor XI = Coagulation factor XI (Homo sapiens, UniProt P03951); test: Inhibition of factor 11a (unknown origin) using chromogenic L-pyroGlu-L-Pro-L-Arg-p-nitroaniline as substrate by […]
Coagulation factor X = Coagulation factor X (Homo sapiens, UniProt P00742); test: Inhibition of factor 10a (unknown origin) using chromogenic H-D-Ile-L-Pro-L-Arg-p-nitoraniline as substrate by fluorescence assay
[4] = molecular target: Vitamin K-dependent protein C (Homo sapiens, UniProt P04070); test: Inhibition of activated protein C (unknown origin) using chromogenic L-pyroGlu-L-Pro-L-Arg-p-nitroaniline as substrate by fluorescence assay
HepG2 = test: Cytotoxicity against human HepG2 cells assessed as reduction in cell viability after 48 hrs by CellTiter 96 Aqueous One solution cell proliferation assay; assay type: functional, cell-based; conditions: HepG2, 48 h
How it was run: (§1)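 Cells grown in DMEM high glucose with 10% heat-inactivated FCS, seeded at 5000/well and left 18 h. Compounds added at 1 nM–100 µM final (0.2% vehicle), n = 4 wells per concentration, with colour blanks. After 48 h, MTS reagent added for 2 h and A490 read. IC50 from a variable-slope sigmoidal fit.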

HEK293 = test: Cytotoxicity against HEK293 cells assessed as reduction in cell viability after 48 hrs by CellTiter 96 Aqueous One solution cell proliferation assay; assay type: cell-based; conditions: Homo sapiens, HEK293, 48 h; how it was run: as §1
HT-1080 = test: Cytotoxicity against human HT1080 cells assessed as reduction in cell viability after 48 hrs by CellTiter 96 Aqueous One solution cell proliferation assay; assay type: functional, cell-based; conditions: HT-1080, 48 h; how it was run: as §1
[5] = molecular target: Urokinase-type plasminogen activator (Mus musculus, UniProt P06869); test: Inhibition of mouse uPA using Z-Gly-Gly-Arg-AMC as substrate after 15 mins by fluorescence assay
[6] = molecular target: T2, Epithelial sodium channel subunit beta (Homo sapiens, UniProt P51168); test: Inhibition of S-3969-stimulated recombinant human ENaC beta subunit expressed in HEK293 cells at 10 uM preincubated for 5 mins followed by S-3969 stimulation by FLIPR assay; assay type: cell-based; conditions: hek293, 10 µM
T2 sequence (P51168 whole entry): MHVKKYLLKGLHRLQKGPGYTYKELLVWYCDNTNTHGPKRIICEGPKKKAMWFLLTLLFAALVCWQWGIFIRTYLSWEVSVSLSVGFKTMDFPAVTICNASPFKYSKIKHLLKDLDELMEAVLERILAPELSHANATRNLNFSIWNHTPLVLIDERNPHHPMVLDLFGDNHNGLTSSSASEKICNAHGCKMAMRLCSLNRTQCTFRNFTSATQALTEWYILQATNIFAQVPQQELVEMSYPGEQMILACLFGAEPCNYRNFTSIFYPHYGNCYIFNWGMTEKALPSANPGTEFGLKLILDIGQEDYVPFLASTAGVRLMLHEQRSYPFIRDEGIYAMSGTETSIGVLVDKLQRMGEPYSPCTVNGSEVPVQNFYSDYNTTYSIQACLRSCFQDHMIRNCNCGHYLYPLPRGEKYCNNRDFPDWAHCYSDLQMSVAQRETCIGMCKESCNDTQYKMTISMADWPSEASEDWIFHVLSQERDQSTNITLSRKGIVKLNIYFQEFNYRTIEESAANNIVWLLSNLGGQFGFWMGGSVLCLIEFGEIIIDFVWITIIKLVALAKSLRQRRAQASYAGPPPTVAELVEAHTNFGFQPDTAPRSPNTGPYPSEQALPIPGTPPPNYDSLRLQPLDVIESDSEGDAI
How it was run: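 HEK-293 cells transfected with human ENaC α, β and γ cDNA together, plated at 20 000 cells/well, incubated overnight at 37 °C. Loaded with membrane-potential red dye for 30 min at 37 °C. Compound preincubated 5 min in HEPES-buffered salt solution (pH 7.4, 0.3% DMSO), then stimulated with 1 µM S-3969, read on FLIPR. Signal normalized to agonist alone (100%) and agonist plus 30 µM benzamil (0%). n = 4 wells.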

Rattus norvegicus [7] = test: Diuretic effect in Sprague-Dawley rat assessed as increase in acetazolamide-induced urine volume at 1.5 mg/kg, iv measured after 6 hrs post dose relative to acetazolamide-treated control; assay type: ADME, organism-based; conditions: in vivo
How it was run: (§2)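 Male 21-week-old Sprague-Dawley rats, 8 per group. One ip injection of 25 mg/kg acetazolamide (25 mg/mL in 0.9% saline, 1 mL/kg) or vehicle, then one iv injection of 1.5 mg/kg compound (1.5 mg/mL, 1 mL/kg) in 50 mM acetate buffer pH 5.5/5% DMSO, with 0.5% Tween-80 for some compounds. Total urine collected in metabolic cages over 6 h. Urine Na+ and K+ measured on a biochemistry analyzer. Mean ± SEM reported.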

Rattus norvegicus [8] = test: Antikaliuretic effect in Sprague-Dawley rat assessed as increase in acetazolamide-induced Na+ excretion at 1.5 mg/kg, iv measured after 6 hrs post dose relative to acetazolamide-treated control; assay type: ADME, organism-based; conditions: in vivo; how it was run: as §2
Rattus norvegicus [9] = test: Antikaliuretic effect in Sprague-Dawley rat assessed as decrease in acetazolamide-induced K+ excretion at 1.5 mg/kg, iv measured after 6 hrs post dose relative to acetazolamide-treated control; assay type: ADME, organism-based; design: scale not given: the % may be the effect or the level left; conditions: in vivo
How it was run: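 Male 21-week-old Sprague-Dawley rats, 8 per group. Given 25 mg/kg acetazolamide ip (0.9% saline), then 1.5 mg/kg compound iv (50 mM acetate buffer pH 5.5/5% DMSO, plus 0.5% Tween-80 for some analogs). Vehicle-only group included. Total urine collected in metabolic cages over 6 h. Urine Na+ and K+ measured on a biochemistry analyzer; compared with acetazolamide controls.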

MDA-MB-231 = test: Cytotoxicity against human MDA-MB-231 cells assessed as reduction in cell viability after 48 hrs by CellTiter 96 Aqueous One solution cell proliferation assay; assay type: functional, cell-based; conditions: MDA-MB-231, 48 h; how it was run: as §1

Sequence of Vitamin K-dependent protein C (P04070 43-197 limits assumed): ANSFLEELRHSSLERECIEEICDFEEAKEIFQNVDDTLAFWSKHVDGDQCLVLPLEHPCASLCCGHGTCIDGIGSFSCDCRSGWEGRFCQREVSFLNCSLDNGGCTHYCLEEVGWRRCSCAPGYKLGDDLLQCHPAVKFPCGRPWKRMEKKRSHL
Sequence of Vitamin K-dependent protein C (P04070 212-461 limits assumed): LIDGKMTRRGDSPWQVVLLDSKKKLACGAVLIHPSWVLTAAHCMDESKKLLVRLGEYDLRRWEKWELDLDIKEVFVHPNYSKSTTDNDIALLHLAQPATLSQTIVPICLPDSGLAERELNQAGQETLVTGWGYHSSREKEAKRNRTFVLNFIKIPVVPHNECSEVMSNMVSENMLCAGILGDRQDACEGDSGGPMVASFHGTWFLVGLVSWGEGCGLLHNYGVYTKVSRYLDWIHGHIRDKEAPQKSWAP
Sequence of Plasminogen (P00747 97-580 limits assumed): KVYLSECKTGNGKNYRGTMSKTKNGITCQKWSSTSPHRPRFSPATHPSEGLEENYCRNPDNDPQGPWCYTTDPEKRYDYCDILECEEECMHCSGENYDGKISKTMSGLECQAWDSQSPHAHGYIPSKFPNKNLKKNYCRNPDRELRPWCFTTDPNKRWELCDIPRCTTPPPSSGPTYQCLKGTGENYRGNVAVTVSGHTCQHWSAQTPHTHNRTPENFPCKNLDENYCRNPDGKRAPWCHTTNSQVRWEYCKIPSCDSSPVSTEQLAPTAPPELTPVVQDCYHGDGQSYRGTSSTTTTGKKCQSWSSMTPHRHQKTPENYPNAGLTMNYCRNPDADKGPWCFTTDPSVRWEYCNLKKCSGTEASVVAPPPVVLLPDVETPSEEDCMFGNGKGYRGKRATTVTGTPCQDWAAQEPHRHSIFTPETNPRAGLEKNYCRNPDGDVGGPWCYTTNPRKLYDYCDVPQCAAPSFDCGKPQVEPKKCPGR
Sequence of Plasminogen (P00747 581-810 limits assumed): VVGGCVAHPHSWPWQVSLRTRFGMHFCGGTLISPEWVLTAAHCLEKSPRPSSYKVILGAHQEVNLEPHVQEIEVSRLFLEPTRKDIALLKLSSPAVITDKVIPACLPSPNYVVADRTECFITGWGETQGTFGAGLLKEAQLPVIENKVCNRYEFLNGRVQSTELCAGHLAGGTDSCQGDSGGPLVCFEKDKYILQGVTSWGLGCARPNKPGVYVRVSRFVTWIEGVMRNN
Sequence of Plasma kallikrein (P03952 20-390 limits assumed): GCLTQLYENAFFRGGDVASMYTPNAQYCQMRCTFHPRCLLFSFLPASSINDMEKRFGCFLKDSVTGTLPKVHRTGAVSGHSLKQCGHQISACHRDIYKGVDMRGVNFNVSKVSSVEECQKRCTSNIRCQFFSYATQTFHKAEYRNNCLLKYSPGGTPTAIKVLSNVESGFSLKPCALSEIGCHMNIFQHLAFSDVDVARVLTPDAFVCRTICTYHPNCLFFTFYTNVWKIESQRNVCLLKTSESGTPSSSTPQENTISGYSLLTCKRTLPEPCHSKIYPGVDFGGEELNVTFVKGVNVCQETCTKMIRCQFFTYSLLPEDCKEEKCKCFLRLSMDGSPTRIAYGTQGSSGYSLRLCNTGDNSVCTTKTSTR
Sequence of Plasma kallikrein (P03952 391-638 limits assumed): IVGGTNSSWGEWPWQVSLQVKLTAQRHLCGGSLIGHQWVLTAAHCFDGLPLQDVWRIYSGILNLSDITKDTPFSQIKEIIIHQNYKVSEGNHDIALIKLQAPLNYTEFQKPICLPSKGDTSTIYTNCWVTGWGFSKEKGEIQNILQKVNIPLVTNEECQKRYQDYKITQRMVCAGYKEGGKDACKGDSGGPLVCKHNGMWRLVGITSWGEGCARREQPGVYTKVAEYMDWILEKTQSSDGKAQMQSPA
Sequence of Coagulation factor XI (P03951 19-387 limits assumed): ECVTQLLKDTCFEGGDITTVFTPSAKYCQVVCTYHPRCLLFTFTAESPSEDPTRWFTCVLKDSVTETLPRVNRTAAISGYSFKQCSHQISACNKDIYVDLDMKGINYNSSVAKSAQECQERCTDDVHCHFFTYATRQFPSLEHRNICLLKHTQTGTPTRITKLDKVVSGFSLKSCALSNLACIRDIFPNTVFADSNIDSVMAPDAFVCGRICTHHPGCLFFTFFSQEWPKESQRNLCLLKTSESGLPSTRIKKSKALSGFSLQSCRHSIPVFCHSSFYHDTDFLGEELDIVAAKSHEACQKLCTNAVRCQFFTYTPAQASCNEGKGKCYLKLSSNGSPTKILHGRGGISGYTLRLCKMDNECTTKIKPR
Sequence of Coagulation factor XI (P03951 388-625 limits assumed): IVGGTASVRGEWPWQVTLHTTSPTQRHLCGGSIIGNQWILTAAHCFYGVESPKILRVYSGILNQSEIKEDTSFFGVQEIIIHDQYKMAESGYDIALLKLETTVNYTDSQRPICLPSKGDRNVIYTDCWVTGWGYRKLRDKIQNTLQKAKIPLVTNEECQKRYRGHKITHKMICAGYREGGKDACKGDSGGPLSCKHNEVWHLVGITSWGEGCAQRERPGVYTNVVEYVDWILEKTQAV
Sequence of Coagulation factor X (P00742 41-179 limits assumed): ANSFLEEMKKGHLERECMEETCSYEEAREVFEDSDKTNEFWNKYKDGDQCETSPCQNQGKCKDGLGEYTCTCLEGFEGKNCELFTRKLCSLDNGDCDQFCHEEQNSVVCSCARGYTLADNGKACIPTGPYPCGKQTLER
Sequence of Coagulation factor X (P00742 235-488 limits assumed): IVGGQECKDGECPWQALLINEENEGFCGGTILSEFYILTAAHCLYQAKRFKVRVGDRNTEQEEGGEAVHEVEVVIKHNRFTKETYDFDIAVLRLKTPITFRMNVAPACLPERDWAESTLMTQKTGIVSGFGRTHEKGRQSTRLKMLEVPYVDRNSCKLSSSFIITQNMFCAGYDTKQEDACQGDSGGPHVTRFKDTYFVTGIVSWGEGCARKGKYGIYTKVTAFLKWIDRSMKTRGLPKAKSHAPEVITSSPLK
Sequence of Tissue-type plasminogen activator (P00750 whole entry): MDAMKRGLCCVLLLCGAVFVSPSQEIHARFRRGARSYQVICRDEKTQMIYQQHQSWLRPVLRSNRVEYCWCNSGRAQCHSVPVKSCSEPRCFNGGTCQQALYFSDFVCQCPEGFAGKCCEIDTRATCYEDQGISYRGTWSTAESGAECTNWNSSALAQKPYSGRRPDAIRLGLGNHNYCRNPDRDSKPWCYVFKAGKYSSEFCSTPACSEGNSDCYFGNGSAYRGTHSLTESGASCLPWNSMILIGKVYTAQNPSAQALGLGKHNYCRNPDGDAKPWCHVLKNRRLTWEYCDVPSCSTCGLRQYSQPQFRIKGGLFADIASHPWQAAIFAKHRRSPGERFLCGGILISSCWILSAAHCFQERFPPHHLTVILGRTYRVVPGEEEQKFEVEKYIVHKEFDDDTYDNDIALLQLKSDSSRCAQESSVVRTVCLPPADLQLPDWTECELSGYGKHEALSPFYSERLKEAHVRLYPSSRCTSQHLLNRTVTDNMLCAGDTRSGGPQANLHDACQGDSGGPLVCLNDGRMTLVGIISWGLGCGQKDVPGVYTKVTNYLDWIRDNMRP
Sequence of Urokinase-type plasminogen activator (Mus musculus, UniProt P06869) (P06869 21-178 limits assumed): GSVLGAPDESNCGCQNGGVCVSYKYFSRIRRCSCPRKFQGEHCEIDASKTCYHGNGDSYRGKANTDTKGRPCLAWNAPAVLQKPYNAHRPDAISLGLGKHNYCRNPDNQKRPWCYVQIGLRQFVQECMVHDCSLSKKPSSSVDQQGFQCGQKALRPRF
Sequence of Urokinase-type plasminogen activator (Mus musculus, UniProt P06869) (P06869 180-433 limits assumed): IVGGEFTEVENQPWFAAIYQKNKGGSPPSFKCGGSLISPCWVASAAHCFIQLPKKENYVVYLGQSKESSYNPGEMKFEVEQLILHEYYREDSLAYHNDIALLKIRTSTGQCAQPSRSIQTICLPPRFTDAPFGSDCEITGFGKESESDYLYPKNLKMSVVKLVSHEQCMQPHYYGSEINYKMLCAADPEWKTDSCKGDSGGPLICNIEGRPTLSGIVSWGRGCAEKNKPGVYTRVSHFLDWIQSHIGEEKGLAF

Row | Structure (SMILES) | pKi [1] | pIC50 [2] | pIC50 [3] | pIC50 (Plasminogen) | pIC50 (Prothrombin) | pIC50 (Plasma kallikrein) | pIC50 (Coagulation factor XI) | pIC50 (Coagulation factor X) | pIC50 [4] | pIC50 (HepG2) | pIC50 (HEK293) | pIC50 (HT-1080) | pKi [5] | inhibition (INH) [6] | Activity (Rattus norvegicus [7]) | Activity (Rattus norvegicus [8]) | Activity (Rattus norvegicus [9]) | pIC50 (MDA-MB-231)
1 | N=C(N)NC(=O)c1nc(-c2cc3ccccc3o2)c(N2CCCCCC2)nc1N | 6.74 | 6.28 | < 5.00 | < 5.00 | < 5.00 | 4.95 | 4.51 | < 4.30 | < 4.30 | 4.90 | 5.51 | 5.34 | 5.74 | Not Active | Non-Toxic | Non-Toxic | Non-Toxic | –
2 | COc1ncc(-c2nc(C(=O)NC(=N)N)c(N)nc2N2CCCCCC2)cn1 | 7.28 | 7.41 | < 4.70 | < 4.70 | < 4.70 | < 4.30 | < 4.30 | < 4.30 | < 4.30 | 4.24 | 4.13 | 4.35 | 5.79 | – | Non-Toxic | Non-Toxic | 24% | < 4.00
3 | N=C(N)NC(=O)c1nc(Cl)c(N2CCCCCC2)nc1N [N,N-HEXAMETHYLENEAMILORIDE] | 5.87 | 5.62 | < 5.00 | < 5.00 | < 5.00 | < 4.30 | < 4.30 | < 4.30 | < 4.30 | 4.69 | 5.55 | 5.18 | 5.03 | Not Active | Non-Toxic | Non-Toxic | 24% | 4.56
